Key:
[1] = tested on: Human immunodeficiency virus 1; assay: Antiviral activity against HIV1 infected in CD4/CXCR4/CCR5 expressing human P4R5 MAGI cells preincubated with cells for 24 hrs followed by viral infection measured after 48 hrs by beta-galactosidase reporter gene assay; type: functional, organism-based
[2] = Cytotoxicity against human P4R5 MAGI cells; type: cell-based
Procedure, shortened: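 P4R5 cells express CD4, CXCR4, CCR5 and an HIV LTR-driven β-galactosidase reporter. They were seeded at 4×10^3 cells per well in DMEM/10% FBS with puromycin (1 µg/mL).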

[3] = molecular target: Human immunodeficiency virus type 1 reverse transcriptase (Human immunodeficiency virus 1, UniProt Q72547); assay: Inhibition of HIV1 reverse transcriptase RNaseH activity using 3'-fluorescein/5'-Dabcyl labeled HTS-1 substrate
Gag-Pol polyprotein = Gag-Pol polyprotein (Human immunodeficiency virus type 1 group M subtype B (isolate HXB2)(HIV-1), UniProt P04585); assay: Inhibition of HIV1 reverse transcriptase polymerase activity using 18 nucleotide DNA primer and 100 nucleotide DNA template after 30 mins; parameters: species or system Human immunodeficiency virus 1
Procedure, shortened: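 Full-length RT at 20 nM with 40 nM template/primer (18-nt DNA primer on 100-nt DNA template) and 10 µM dNTPs in 50 mM Tris pH 7.8, 50 mM NaCl. Started with 6 mM MgCl2, with 1% DMSO and increasing compound concentrations. Primer extension ran 30 min at 37 °C and was stopped with 100 mM EDTA.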

[4] = molecular target: Human immunodeficiency virus type 1 integrase (Human immunodeficiency virus 1, UniProt Q7ZJM1); assay: Inhibition of HIV integrase strand transfer activity using 5'-biotin/3'-Cy5-labeled DNA substrate preincubated for 5 mins followed by substrate addition measured after 30 mins by HTS assay
Sequence of Human immunodeficiency virus type 1 integrase (Q7ZJM1 whole entry): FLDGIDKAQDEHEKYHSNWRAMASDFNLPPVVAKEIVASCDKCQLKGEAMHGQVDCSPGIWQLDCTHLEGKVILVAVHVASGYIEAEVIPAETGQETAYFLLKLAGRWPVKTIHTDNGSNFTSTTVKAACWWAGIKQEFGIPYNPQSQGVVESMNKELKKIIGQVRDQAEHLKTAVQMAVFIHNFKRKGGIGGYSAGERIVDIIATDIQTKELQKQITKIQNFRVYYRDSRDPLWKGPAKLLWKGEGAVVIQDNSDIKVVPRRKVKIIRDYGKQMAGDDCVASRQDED

[5] = Effective permeability of the compound at 10 uM after 5 hrs by PAMPA; type: ADME
Procedure, shortened: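 Lipid-precoated PAMPA plates thawed 30 min at room temperature. Compounds diluted from 10 mM DMSO stock into DPBS to 10 µM final and placed in donor wells, with DPBS in acceptor wells. Incubated 5 h at 25 °C without agitation. Donor and acceptor concentrations measured by LC-MS/MS. Pe calculated from acceptor and equilibrium concentrations, filter area 0.3 cm² and well volumes.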

| SMILES | EC50 [1] [µM] | CC50 [2] [µM] | IC50 [3] [µM] | IC50 (Gag-Pol polyprotein) [µM] | IC50 [4] [µM] | Peff [5] [×10⁻⁶ cm/s] |
| --- | --- | --- | --- | --- | --- | --- |
| COc1cccc(-c2ccc(Nc3cc(=O)n(O)c(=O)[nH]3)cc2)c1 | > 25 | > 25 | – | – | – | – |
| O=c1cc(Sc2ccc(-c3ccccc3)cc2)[nH]c(=O)n1O | – | – | 0.09 | 3.2 | – | – |
| O=c1cc(Sc2ccc(-c3ccc(Cl)cc3)cc2)[nH]c(=O)n1O | 16 | > 100 | 0.007 | > 10 | > 1 | – |
| O=c1cc(Sc2cccc(-c3ccc(F)cc3)c2)[nH]c(=O)n1O | 5 | > 100 | 0.005 | 9.9 | > 0.14 | – |
| O=c1cc(Sc2ccc(F)cc2)[nH]c(=O)n1O | > 20 | > 100 | 0.037 | > 10 | 6.8 | – |
| COc1ccc(Sc2cc(=O)n(O)c(=O)[nH]2)cc1 | > 20 | > 100 | 0.012 | > 10 | 3.6 | – |
| O=c1cc(Sc2cccc(C(F)(F)F)c2)[nH]c(=O)n1O | 6.2 | > 100 | 0.013 | > 10 | 0.88 | – |
| O=c1cc(Sc2ccc(-c3ccc(C(F)(F)F)cc3)cc2)[nH]c(=O)n1O | 12 | > 100 | 0.039 | 8.4 | > 1 | – |
| O=c1cc(Sc2ccccc2-c2ccc(F)cc2)[nH]c(=O)n1O | 11 | > 100 | 0.012 | > 10 | > 100 | – |
| COc1ccc(-c2ccc(Sc3cc(=O)n(O)c(=O)[nH]3)cc2)cc1F | 8 | > 100 | 0.004 | 6.8 | > 0.14 | – |
| COc1cccc(Sc2cc(=O)n(O)c(=O)[nH]2)c1 | 16 | > 100 | 0.013 | > 10 | 2.7 | – |
| O=c1cc(Sc2ccccc2)[nH]c(=O)n1O | 11 | > 100 | 0.016 | > 10 | 1.1 | – |
| O=c1cc(Sc2cccc(-c3cccc(F)c3)c2)[nH]c(=O)n1O | 6.5 | > 100 | 0.006 | 9.6 | 0.24 | – |
| O=c1cc(Sc2cccc3ccccc23)[nH]c(=O)n1O | 6.3 | > 100 | 0.007 | 10 | 0.79 | – |
| O=c1[nH]c(Sc2ccc(Br)cc2)c(Br)c(=O)n1O | – | – | 0.07 | 5 | – | – |
| O=c1cc(Sc2cccc(Br)c2)[nH]c(=O)n1O | 8.2 | > 100 | 0.011 | > 10 | 1.2 | – |
| O=c1cc(Sc2ccc(-c3cccc(C(F)(F)F)c3)cc2)[nH]c(=O)n1O | > 20 | > 100 | 0.008 | > 10 | > 100 | – |
| CCc1ccc(Sc2cc(=O)n(O)c(=O)[nH]2)cc1 | 11 | > 100 | 0.01 | > 10 | 1.3 | – |
| O=c1cc(Sc2cccc(-c3ccc(C(F)(F)F)cc3)c2)[nH]c(=O)n1O | 11 | > 100 | 0.007 | 10 | > 0.14 | – |
| O=c1[nH]c(Sc2ccc(Br)cc2)c(I)c(=O)n1O | – | – | 0.12 | 0.46 | – | – |
| O=c1cc(Sc2ccc(Cl)cc2)[nH]c(=O)n1O | > 20 | > 100 | 0.012 | > 10 | 0.64 | 0.35 |
| COc1cccc(-c2ccc(Sc3cc(=O)n(O)c(=O)[nH]3)cc2)c1 | 7.7 | > 100 | 0.005 | 10 | > 1 | – |
| O=c1cc(Sc2ccccc2C(F)(F)F)[nH]c(=O)n1O | 6.6 | > 100 | 0.012 | > 10 | 0.88 | – |

— ChEMBL document CHEMBL4270570 (Eur J Med Chem, 2018)
